# Assay results published in ChEMBL document CHEMBL1135445, “4'-Arylpyrrolomorphinans: effect of a pyrrolo-N-benzyl substituent in enhancing delta-opioid antagonist activity” (J Med Chem, 2002).
# Where “and” joins values, the source holds several entries; their conditions need not be identical. Equal entries are not always repeated.
# Assays:
# Mu-type opioid receptor [1] = molecular target: T1, Mu-type opioid receptor (Homo sapiens, UniProt P35372); test: Binding affinity towards recombinant human Opioid receptor mu 1 transfected in to CHO cells for the displacement of [3H]DAMGO (mu); type: cell-based
# T1 sequence (P35372 whole entry): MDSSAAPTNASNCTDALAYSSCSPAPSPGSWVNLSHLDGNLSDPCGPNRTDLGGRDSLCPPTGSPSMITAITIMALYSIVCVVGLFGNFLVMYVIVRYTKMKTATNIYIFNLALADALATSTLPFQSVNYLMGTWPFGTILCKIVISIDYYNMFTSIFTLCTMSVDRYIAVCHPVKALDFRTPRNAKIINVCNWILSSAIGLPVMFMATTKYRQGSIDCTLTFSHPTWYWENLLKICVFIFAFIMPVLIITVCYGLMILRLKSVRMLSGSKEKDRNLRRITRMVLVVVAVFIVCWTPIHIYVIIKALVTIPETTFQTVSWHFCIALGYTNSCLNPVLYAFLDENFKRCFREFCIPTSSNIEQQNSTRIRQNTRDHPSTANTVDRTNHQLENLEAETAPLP
# Method in brief: (§1)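 Radioligand displacement (Ki) at cloned human opioid receptors expressed in CHO cells. Radioligands: [3H]DAMGO for mu, [3H]Cl-DPDPE for delta, [3H]U69593 for kappa.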
# [2] = Selectivity ratio towards Opioid receptor kappa 1 to Opioid receptor delta 1
# [3] = molecular target: Opioid receptors; mu & delta (Homo sapiens) (UniProt P41143+P35372); test: Selectivity ratio of Opioid receptor mu 1 to Opioid receptor delta 1; type: protein assay
# Opioid receptors; mu & delta (Homo sapiens), sequence (P35372 whole entry, looked up): as the sequence (P35372 whole entry) above
# Opioid receptors; mu & delta (Homo sapiens), sequence (P41143 whole entry, looked up): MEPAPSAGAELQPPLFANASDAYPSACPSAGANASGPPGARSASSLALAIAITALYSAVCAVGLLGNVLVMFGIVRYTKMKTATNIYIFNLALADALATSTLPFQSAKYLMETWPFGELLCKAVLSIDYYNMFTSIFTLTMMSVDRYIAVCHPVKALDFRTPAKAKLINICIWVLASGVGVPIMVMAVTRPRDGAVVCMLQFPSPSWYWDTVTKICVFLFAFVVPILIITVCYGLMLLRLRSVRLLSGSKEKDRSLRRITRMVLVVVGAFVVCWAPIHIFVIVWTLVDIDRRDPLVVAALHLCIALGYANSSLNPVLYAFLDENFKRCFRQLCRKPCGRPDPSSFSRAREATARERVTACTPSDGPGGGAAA
# [4] = molecular target: T2, Delta-type opioid receptor (Homo sapiens, UniProt P41143); test: Binding affinity towards recombinant human Opioid receptor delta 1 transfected in to CHO cells for the displacement of [3H]Cl-DPDPE (delta); type: cell-based; method in brief: as §1
# T2 sequence (P41143 whole entry): as the sequence (P41143 whole entry, looked up) above
# [5] = molecular target: T3, Kappa-type opioid receptor (Homo sapiens, UniProt P41145); test: Binding affinity towards recombinant human Opioid receptor kappa 1 transfected in to CHO cells for the displacement of [3H]U-69593; type: cell-based; method in brief: as §1
# T3 sequence (P41145 whole entry): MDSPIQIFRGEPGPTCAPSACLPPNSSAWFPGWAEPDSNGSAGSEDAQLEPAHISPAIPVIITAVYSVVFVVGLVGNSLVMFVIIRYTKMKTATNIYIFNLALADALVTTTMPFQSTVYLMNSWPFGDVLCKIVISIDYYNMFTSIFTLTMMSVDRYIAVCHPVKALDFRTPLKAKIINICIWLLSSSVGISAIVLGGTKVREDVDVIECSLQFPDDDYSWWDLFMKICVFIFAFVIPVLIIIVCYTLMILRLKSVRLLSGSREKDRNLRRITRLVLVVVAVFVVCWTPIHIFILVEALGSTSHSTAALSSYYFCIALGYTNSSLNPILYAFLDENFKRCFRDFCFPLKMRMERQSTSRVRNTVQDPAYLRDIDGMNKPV
# Mu-type opioid receptor [6] = molecular target: T1, Mu-type opioid receptor; test: The antagonistic activity tested in [35S]-GTP-gamma S Recombinant Human Opioid receptor mu 1 transfected in to CHO cells for the displacement of [3H]DAMGO (mu); type: functional, cell-based
# Method in brief: (§2)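 [35S]GTPγS binding in CHO cells expressing cloned human opioid receptors. Antagonist affinity (Ke) was derived from the compound's blockade of a standard agonist: DAMGO at mu, Cl-DPDPE at delta, U69593 at kappa.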
# [7] = molecular target: T2, Delta-type opioid receptor; test: Partial agonist activity tested in [35S]GTP-gamma-S, Recombinant Human Opioid receptor delta 1 transfected in to CHO cells for the displacement of [3H]Cl-DPDPE (delta); type: functional, cell-based
# [8] = molecular target: T3, Kappa-type opioid receptor; test: The antagonistic activity of compound was tested in [35S]GTP-gamma-S, Recombinant Human Opioid receptor kappa 1 transfected in to CHO cells for the displacement of [3H]U-69593; type: functional, cell-based; method in brief: as §2
# Mu-type opioid receptor [9] = molecular target: T1, Mu-type opioid receptor; test: Selectivity ratio Opioid receptor mu 1 to Opioid receptor delta 1
# [10] = molecular target: T2, Delta-type opioid receptor; test: The antagonistic activity tested in [35S]GTP-gamma-S, Recombinant Human Opioid receptor delta 1 in to CHO cells for the displacement of [3H]Cl-DPDPE (delta); type: functional, cell-based; method in brief: as §2
# Mu-type opioid receptor [11] = molecular target: T1, Mu-type opioid receptor; test: The partial agonist activity tested in [35S]-GTP-gamma S Recombinant Human Opioid receptor mu 1 transfected in to CHO cells for the displacement of [3H]-DAMGO (mu); type: functional, cell-based
# [12] = molecular target: T3, Kappa-type opioid receptor; test: Binding affinity towards recombinant human Opioid receptor kappa 1 transfected in to CHO cells for the displacement of […]; type: cell-based; method in brief: as §1
# [13] = molecular target: T2, Delta-type opioid receptor; test: The antagonistic activity tested in [35S]GTP-gamma-S, Recombinant Human Opioid receptor delta 1 transfected in to CHO cells for the displacement of [3H]Cl-DPDPE (delta); type: functional, cell-based; method in brief: as §2
# [14] = molecular target: T2, Delta-type opioid receptor; test: Binding affinity towards recombinant humanOpioid receptor delta 1 transfected in to CHO cells for the displacement of [3H]Cl-DPDPE (delta); type: cell-based; method in brief: as §1
structure (smiles),measurement,setting,value
CN1CC[C@]23c4c5ccc(O)c4O[C@H]2c2c(c(-c4ccccc4)cn2Cc2ccccc2)C[C@@]3(O)C1C5,Ki,Mu-type opioid receptor [1],49.5 nM
same,Ratio,[2],1.6
same,Ratio,[3],0.43
same,Ki,[4],116 nM
same,Ki,[5],187 nM
same,Ke,Mu-type opioid receptor [6],14.1 nM
same,EC50,[7],55.2 nM
same,Ke,[8],1160 nM
COc1ccc2c3c1O[C@H]1c4c(c(-c5ccccc5)cn4Cc4ccccc4)C[C@@]4(O)C(C2)N(C)CC[C@]314,Ki,Mu-type opioid receptor [1],> 10000 nM
same,Ratio,[2],> 31
same,Ratio,[3],> 31
same,Ki,[4],322 nM
same,Ki,[5],> 10000 nM
Cc1ccc(-c2cn(Cc3ccccc3)c3c2C[C@@]2(O)C4Cc5ccc(O)c6c5[C@@]2(CCN4CC2CC2)[C@H]3O6)cc1,Ki,Mu-type opioid receptor [1],77.9 nM
same,Ki,[4],23.5 nM
same,Ratio,Mu-type opioid receptor [9],3.3
same,Ke,[10],2.37 nM
same,Ke,[8],61.1 nM
same,EC50,Mu-type opioid receptor [11],1360 nM
same,Ki,[12],108 nM
Oc1ccc2c3c1O[C@H]1c4[nH]c5ccccc5c4C[C@@]4(O)[C@@H](C2)N(CC2CC2)CC[C@]314,Ke,[13],0.11 nM
same,Ke,Mu-type opioid receptor [6],4.26 nM
same,Ke,[8],4.95 nM
Cc1c(-c2ccccc2)c2c(n1Cc1ccccc1)[C@@H]1Oc3c(O)ccc4c3[C@@]13CCN(CC1CC1)C(C4)[C@]3(O)C2,Ki,Mu-type opioid receptor [1],52.7 nM
same,Ratio,[3],3 and 5
same,Ke,[13],3.68 nM
same,Ki,[4],17.3 nM
same,Ke,Mu-type opioid receptor [6],17.7 nM
same,Ke,[8],306 nM
same,Ki,[12],183 nM
Oc1ccc2c3c1O[C@H]1c4c(c(-c5ccccc5)cn4Cc4ccccc4)C[C@@]4(O)C(C2)N(CC2CC2)CC[C@]314,Ki,Mu-type opioid receptor [1],16.8 nM
same,Ki,[14],13.7 nM
same,Ki,[12],120 nM
CCCN1CC[C@]23c4c5ccc(O)c4O[C@H]2c2c(c(-c4ccccc4)cn2Cc2ccccc2)C[C@@]3(O)C1C5,Ki,Mu-type opioid receptor [1],40.1 nM
same,Ke,[13],6.4 nM
same,Ki,[4],21.2 nM
same,Ke,Mu-type opioid receptor [6],45.3 nM
same,Ke,[8],210 nM
same,Ki,[12],191 nM
